The source made the active and inactive calls. The calls are words filed in the database; no cut-off is given here.
Columns and labels:
[1] = target: T1, Delta-type opioid receptor (Homo sapiens, UniProt P41143); assay: Displacement of [3H]-DPN from recombinant human delta opioid receptor expressed in CHO-K1 cell membranes by radioligand binding assay
Outline: (§1)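 Membranes from CHO-K1 cells stably transfected with human recombinant μ or δ receptor, or guinea pig κ receptor; competition with [3H]-DPN radioligand; affinity reported as pKi.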

[2] = target: T2, Mu-type opioid receptor (Homo sapiens, UniProt P35372); assay: Antagonist activity at human recombinant mu opioid receptor expressed in CHO-K1 cell membranes assessed as intrinsic activity at 10 pM to 20 uM incubated for 30 mins in presence of Eu-GTP by DELFIA GTP binding assay relative to DAMGO
T2 sequence (P35372 whole entry): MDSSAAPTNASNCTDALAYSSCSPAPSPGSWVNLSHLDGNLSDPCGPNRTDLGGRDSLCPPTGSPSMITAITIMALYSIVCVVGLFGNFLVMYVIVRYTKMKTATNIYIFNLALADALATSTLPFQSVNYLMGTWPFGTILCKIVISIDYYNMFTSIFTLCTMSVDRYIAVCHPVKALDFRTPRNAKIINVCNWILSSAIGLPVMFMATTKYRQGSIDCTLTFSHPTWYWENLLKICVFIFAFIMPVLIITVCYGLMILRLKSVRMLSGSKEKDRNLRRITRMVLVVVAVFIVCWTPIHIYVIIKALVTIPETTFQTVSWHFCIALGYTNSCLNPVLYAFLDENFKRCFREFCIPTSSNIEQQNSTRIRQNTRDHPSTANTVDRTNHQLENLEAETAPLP

[3] = Half life in rat liver microsomes at 15 uM; type: ADME, Microsome
[4] = target: T2, Mu-type opioid receptor; assay: Displacement of [3H]-DPN from recombinant human mu opioid receptor expressed in CHO-K1 cell membranes by radioligand binding assay; outline: as §1
[5] = target: T3, Kappa-type opioid receptor (Cavia porcellus, UniProt P41144); assay: Displacement of [3H]-DPN from guinea pig kappa opioid receptor expressed in CHO-K1 cell membranes by radioligand binding assay; outline: as §1
T3 sequence (P41144 whole entry): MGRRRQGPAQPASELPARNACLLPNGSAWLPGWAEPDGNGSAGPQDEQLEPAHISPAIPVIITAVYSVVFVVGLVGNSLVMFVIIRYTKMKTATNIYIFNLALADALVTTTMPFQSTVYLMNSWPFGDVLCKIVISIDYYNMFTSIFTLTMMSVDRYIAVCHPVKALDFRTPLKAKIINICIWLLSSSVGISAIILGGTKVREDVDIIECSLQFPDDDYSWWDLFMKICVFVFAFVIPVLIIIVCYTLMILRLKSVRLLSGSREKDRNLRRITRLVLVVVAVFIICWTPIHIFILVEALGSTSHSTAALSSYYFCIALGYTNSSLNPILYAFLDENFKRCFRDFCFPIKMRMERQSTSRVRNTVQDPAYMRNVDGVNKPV

[6] = Oral bioavailability in human; type: ADME, organism-based; conditions: in vivo
[7] = Cmax in Sprague-Dawley rat at 100 mg/kg, po administered via gavage; type: ADME, organism-based; parameters: dose 100 mg/kg, route oral; conditions: in vivo
[8] = tested on: Mus musculus; assay: Inhibition of morphine-induced delays in gastric emptying in po dosed ICR mouse administered via gavage pretreated with compound and 30 mins later injected with morphine followed 5 mins later by ingestion of test meal and measured after 60 mins; type: functional; conditions: for ED50: read-out: ID50 (the source's name)
Outline: (§2)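 Mice dosed orally; reversal of morphine-induced delay in intestinal transit, delay in gastric emptying, or hot plate antinociception measured; dose-dependent responses fitted to give ID50 in mg/kg.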

[9] = Permeability coefficient, Kp in human Caco2 cells; type: ADME, cell-based; conditions: Caco-2, read-out: Kp
[10] = Half life in rat liver microsomes at 3 uM; type: ADME, Microsome
[11] = tested on: Mus musculus; assay: Inhibition of morphine-induced delays in intestinal transit in po dosed ICR mouse administered via gavage pretreated with compound and 30 mins later injected with morphine followed 5 mins later by ingestion of test meal and measured after 60 mins; type: functional; conditions: for ED50: read-out: ID50 (the source's name); outline: as §2
[12] = Half life in human liver microsomes at 3 uM; type: ADME, Microsome
[13] = Oral bioavailability in Sprague-Dawley rat at 100 mg/kg administered via gavage; type: ADME, organism-based; conditions: in vivo
[14] = Half life in Sprague-Dawley rat at 100 mg/kg, po administered via gavage; type: ADME, organism-based; conditions: in vivo
Outline: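 Male Sprague–Dawley rats received 100 mg/kg by oral gavage, with n = 3. Plasma half-life was taken from the pharmacokinetic profile alongside Cmax, AUC(0–t) and oral bioavailability.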

[15] = AUC(0 to t) in Sprague-Dawley rat at 100 mg/kg, po administered via gavage; type: ADME, organism-based; conditions: in vivo
[16] = Half life in dog liver microsomes at 3 uM; type: ADME, Canis lupus familiaris, Microsome
[17] = Oral bioavailability in Sprague-Dawley rat at 5 mg/kg administered via gavage; type: ADME, organism-based; conditions: in vivo
[18] = tested on: Rattus norvegicus; assay: Reversal of castor oil-induced diarrhea in po dosed Sprague-Dawley rat po administered with compound and loperamide at 45 mins and 15 mins prior to castor oil administration and measured after 2 hrs; type: functional; conditions: read-out: ID50 (the source's name)
[19] = tested on: Canis familiaris; assay: Reversal of morphine-induced sedation in Beagle dog at 3 mg/kg, po administered with compound prior to morphine challenge and measured up to 120 mins post-mophine administration; type: functional, organism-based; conditions: Canis lupus familiaris
[20] = target: Mu-type opioid receptor (Cavia porcellus, UniProt P97266); assay: Antagonist activity at mu opioid receptor in guinea pig ileum assessed as inhibition of electric field stimulated contractions incubated for 15 mins in presence of endomorphin-1; type: tissue-based; conditions: read-out: pA2 (converted)
Mu-type opioid receptor (Cavia porcellus, UniProt P97266), sequence (P97266 whole entry): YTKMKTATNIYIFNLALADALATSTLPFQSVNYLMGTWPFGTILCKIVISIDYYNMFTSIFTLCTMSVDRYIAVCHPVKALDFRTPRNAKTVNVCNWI

[21] = tested on: Mus musculus; assay: Inhibition of morphine-dependent CNS-mediated withdrawal response in Swiss Webster mouse at 30 mg/kg, po after 60 mins; type: functional, organism-based
[22] = tested on: Canis familiaris; assay: Inhibition of loperamide-induced gastrointestinal contraction in Beagle dog at 3 mg/kg, po incubated with compound followed 15 mins later by treated with loperamide and measured for 30 mins; type: functional, organism-based; conditions: Canis lupus familiaris
[23] = target: T3, Kappa-type opioid receptor; assay: Antagonist activity at kappa opioid receptor in guinea pig ileum assessed as inhibition of electric field stimulated tissue contraction incubated for 15 mins in presence of U69593; type: tissue-based; conditions: read-out: pA2 (converted)
[24] = Drug uptake in rat brain at 20 mg/kg, po; type: ADME, organism-based; conditions: in vivo
Outline: (§3)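 Rats given 20 mg/kg orally; CSF, brain and plasma concentrations measured to estimate CNS penetration.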

[25] = Protein binding in human plasma; type: ADME, cell-free; conditions: read-out: PPB
[26] = Half life in Sprague-Dawley rat at 5 mg/kg, po administered via gavage; type: ADME, organism-based; conditions: in vivo
[27] = tested on: Canis familiaris; assay: Reversal of morphine-induced antinociception in Beagle dog at 3 mg/kg, po treated with compound prior to morphine challenge measured after 15 to 45 mins by hot plate test; type: functional, organism-based; conditions: Canis lupus familiaris
[28] = organism: Mus musculus; assay: Peripheral selectivity index, ratio of ID50 for inhibition of morphine-induced delays in gastric emptying in ICR mouse to ID50 for inhibition of morphine-induced delays in intestinal transit in ICR mouse; type: functional
[29] = organism: Mus musculus; assay: Peripheral selectivity index, ratio of ID50 for inhibition of morphine-induced antinociceptive activity in ICR mouse to ID50 for inhibition of morphine-induced delays in intestinal transit in ICR mouse; type: functional
Outline: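 Mice were dosed orally with antagonist at several doses and challenged with morphine. ID50 values were taken from dose-dependent reversal of morphine-induced hot plate antinociception (CNS) and of morphine-induced delay in intestinal transit (peripheral). The index is the hot plate ID50 divided by the intestinal transit ID50.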

[30] = target: T1, Delta-type opioid receptor; assay: Antagonist activity at human recombinant delta opioid receptor expressed in CHO-K1 cell membrane assessed as inhibition of DPDPE-induced [35S]-GTPgammaS binding incubated for 30 mins by time resolved fluorescence assay
[31] = AUC(0 to t) in Sprague-Dawley rat at 5 mg/kg, po administered via gavage; type: ADME, organism-based; conditions: in vivo
[32] = Oral bioavailability in fasted female Beagle dog; type: ADME, organism-based, Canis lupus familiaris; conditions: in vivo
[33] = Oral bioavailability in fasted male Beagle dog; type: ADME, organism-based, Canis lupus familiaris; conditions: in vivo
[34] = tested on: Mus musculus; assay: Inhibition of morphine-induced antinociceptive activity in po dosed ICR mouse administered via gavage pretreated with compound and 30 mins later injected with morphine and measured after 30 mins by hot plate test; type: functional; conditions: for ED50: read-out: ID50 (the source's name); outline: as §2
[35] = tested on: Rattus norvegicus; assay: Reversal of loperamide-induced delay in gastric emptying in po dosed Sprague-Dawley rat administered with compound and loperamide at 35 mins and 5 mins prior to test meal respectively measured after 60 mins; type: functional; conditions: read-out: ID50 (the source's name)
[36] = Efflux ratio of permeability in human Caco2 cells; type: ADME, cell-based; conditions: Caco-2
[37] = tested on: MDR1; assay: Efflux ratio of permeability in dog MDCK-MDR1 cells; type: ADME, cell-based, Canis lupus familiaris
[38] = target: T2, Mu-type opioid receptor; assay: Antagonist activity at human recombinant mu opioid receptor expressed in CHO-K1 cell membrane assessed as inhibition of DAMGO-induced GTP binding incubated for 30 mins in presence of Eu-GTP by DELFIA GTP binding assay
[39] = tested on: Rattus norvegicus; assay: Reversal of morphine-induced antinociception in Sprague-Dawley rat at >60 mg/kg, po pretreated for 30 mins followed by morphine injection and measured after 60 mins by hot plate test; type: functional, organism-based
[40] = Cmax in Sprague-Dawley rat at 5 mg/kg, po administered via gavage; type: ADME, organism-based; parameters: dose 5 mg/kg, route oral; conditions: in vivo
[41] = target: Kappa-type opioid receptor (Cavia porcellus) (UniProt P41144); assay: Antagonist activity at guinea pig recombinant kappa opioid receptor expressed in CHO-K1 cell membrane assessed as inhibition of U69593-induced [35S]-GTPgammaS binding incubated for 30 mins by time resolved fluorescence assay
Kappa-type opioid receptor (Cavia porcellus), sequence (P41144 whole entry): as the sequence (P41144 whole entry) above

[42] = Drug uptake in rat cerebrospinal fluid at 20 mg/kg, po; type: ADME, organism-based; conditions: in vivo; outline: as §3
[43] = organism: Mesocricetus auratus; assay: Antagonist activity at delta opiod receptor in golden syrian hamster vas deferens assessed as inhibition of electric field stimulated tissue contraction incubated for 15 mins in presence of […]

T1 sequence (P41143 whole entry): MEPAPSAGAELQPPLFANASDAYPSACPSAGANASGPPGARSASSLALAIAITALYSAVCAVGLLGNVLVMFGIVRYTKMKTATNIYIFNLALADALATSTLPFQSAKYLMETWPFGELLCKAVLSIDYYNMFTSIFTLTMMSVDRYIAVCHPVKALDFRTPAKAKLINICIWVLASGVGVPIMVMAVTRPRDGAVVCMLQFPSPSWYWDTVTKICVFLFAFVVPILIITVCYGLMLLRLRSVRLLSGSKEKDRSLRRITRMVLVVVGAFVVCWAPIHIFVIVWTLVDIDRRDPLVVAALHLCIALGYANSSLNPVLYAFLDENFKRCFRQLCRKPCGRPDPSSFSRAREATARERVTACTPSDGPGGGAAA

Structure (SMILES): NC(=O)c1cccc([C@H]2C[C@H]3CC[C@@H](C2)N3CCNCC2CCCCC2)c1
- Ki [1]: 6.31 nM
- Intrinsic activity [2]: 12%
- half-life at 15 µM [3]: 0.7 h
- Ki [4]: 0.251 nM
- Ki [5]: 0.158 nM

Structure (SMILES): C[N+]1(CC2CC2)CC[C@]23c4c5ccc(O)c4O[C@H]2C(=O)CC[C@@]3(O)[C@H]1C5.[Br-] (some centres not stated) [METHYLNALTREXONE BROMIDE]
- bioavailability [6]: < 1%
- Cmax [7]: 570 ng/mL
- ED50 [8]: 25 mg/kg
- Papp [9]: 2 ×10⁻⁶ cm/s
- half-life at 3 µM [10]: > 1.5 h
- ED50 [11]: 67 mg/kg
- half-life at 3 µM [12]: > 1.5 h
- bioavailability [13]: 2.6%
- Intrinsic activity [2]: 19%
- half-life [14]: 2.8 h
- AUC(0-t) [15]: 490 ng·h/mL
- half-life at 3 µM [16]: > 1.5 h

Structure (SMILES): NC(=O)c1cccc([C@H]2C[C@H]3CC[C@@H](C2)N3CCN(CC2CCCCC2)C(=O)[C@@H](O)CO)c1.O=S(=O)(O)O [AXELOPRAN SULFATE]
- bioavailability [17]: 27%
- ED50 [18]: 0.01 mg/kg
- inhibition [19]: Active
- Kb [20]: 0.0794 nM
- inhibition [21]: inactive
- inhibition [22]: Active
- Kb [23]: 1.58 nM
- Drug uptake [24]: < 2%
- fraction unbound [25]: 0.7 to 0.77
- half-life [26]: 1.3 h
- Ki [1]: 1.58 nM
- inhibition [27]: Active
- Selectivity Index [28]: 161
- inhibition [8]: Dose-dependent effect
- ED50 [8]: 0.087 mg/kg
- Selectivity Index [29]: 40
- Papp [9]: 5 ×10⁻⁶ cm/s
- pKb [30]: 8.8
- AUC(0-t) [31]: 470 ng·h/mL
- bioavailability [32]: 29%
- half-life at 3 µM [10]: 1.45 h
- inhibition [11]: Dose-dependent effect
- ED50 [11]: 0.35 mg/kg
- half-life at 3 µM [12]: 1.5 h
- bioavailability [33]: 45%
- inhibition [34]: Dose-dependent effect
- ED50 [34]: 14 mg/kg
- ED50 [35]: 0.24 mg/kg
- Intrinsic activity [2]: -3%
- efflux ratio [36]: 10
- efflux ratio [37]: 24
- pKb [38]: 9.6
- inhibition [39]: Active
- Ki [4]: 0.158 nM
- Cmax [40]: 210 ng/mL
- pKb [41]: 9.5
- half-life at 3 µM [16]: 0.45 h
- Ki [5]: 0.126 nM
- Drug uptake [42]: < 2%
- pKb [43]: 8.4

Structure (SMILES): CS(=O)(=O)CC(=O)N(CCN1[C@@H]2CC[C@H]1C[C@@H](c1cccc(C(N)=O)c1)C2)CC1CCCCC1
- bioavailability [17]: 60%
- half-life [26]: 1 h
- Ki [1]: 1.26 nM
- Selectivity Index [28]: 73
- inhibition [8]: Dose-dependent effect
- ED50 [8]: 0.33 mg/kg
- Selectivity Index [29]: 49
- Papp [9]: 18 ×10⁻⁶ cm/s
- AUC(0-t) [31]: 1300 ng·h/mL
- half-life at 3 µM [10]: 0.833 h
- inhibition [11]: Dose-dependent effect
- ED50 [11]: 0.49 mg/kg
- half-life at 3 µM [12]: 1.5 h
- inhibition [34]: Dose-dependent effect
- ED50 [34]: 24 mg/kg
- Intrinsic activity [2]: 0%
- Ki [4]: 0.1 nM
- Cmax [40]: 880 ng/mL
- half-life at 3 µM [16]: 0.467 h
- Ki [5]: 0.1 nM

— ChEMBL document CHEMBL4406921, “Discovery of Axelopran (TD-1211): A Peripherally Restricted μ-Opioid Receptor Antagonist” (ACS Med Chem Lett, 2019)
